Key:
Type in all cases: functional, cell-based
HeLa = assay: Antiproliferative activity against human HeLa cells after 72 hrs by MTT assay
How it was run: (§1)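 Cells seeded at 8000 per well in 96-well plates, exposed to compound for 72 h. MTT added at 0.5 mg/mL final and incubated 4 h. Formazan dissolved in DMSO, absorbance read at 570 nm. IC50 is the concentration giving 50% reduction in cell growth, reported as the mean of three repeated experiments.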

[1] = Antiproliferative activity against human LM7 cells after 72 hrs by MTT assay; details: LM7, 72 h; how it was run: as §1
[2] = Antiproliferative activity against human MDA-MB-435S cells after 72 hrs by MTT assay; how it was run: as §1
SW480 = assay: Antiproliferative activity against human SW480 cells after 72 hrs by MTT assay; details: SW480, 72 h; how it was run: as §1
HEp-2 = assay: Antiproliferative activity against human Hep2 cells after 72 hrs by MTT assay; details: HEp-2, 72 h; how it was run: as §1
MCF7 = assay: Antiproliferative activity against human MCF7 cells after 72 hrs by MTT assay; details: MCF7, 72 h; how it was run: as §1

IC50 (HeLa) [µM]	IC50 (SW480) [µM]	IC50 (MCF7) [µM]	Compound	IC50 [1] [µM]	IC50 [2] [µM]	IC50 (HEp-2) [µM]
4.4	5.9	41.4	Cc1ccc2occ(CSC(=S)N3CCCC3)c(=O)c2c1	3.4	1.9	3.6
9	16.3	–	O=c1c(SC(=S)N2CCCCC2)coc2ccccc12	7.8	17.4	5.8
> 25	7.2	> 25	COc1ccc2c(=O)cc(CSC(=S)N(C(C)C)C(C)C)oc2c1	19.1	22.1	7.6
6.6	> 25	> 25	CCOC(=O)c1cc(=O)c2cc(CSC(=S)N3CCCC3)ccc2o1	18	3.4	8.9
–	> 40	31.7	CC(C)N(C(=S)SCc1cc(=O)c2ccccc2o1)C(C)C	> 25	> 40	13.6
> 25	> 40	> 30	O=c1c(CSC(=S)N2CCN(C(c3ccc(F)cc3)c3ccc(F)cc3)CC2)coc2ccccc12	> 25	> 40	9.6
> 25	> 25	> 25	CCOC(=O)c1cc(=O)c2cc(CSC(=S)N(C(C)C)C(C)C)ccc2o1	> 25	8.1	15.9
6.1	3.8	20.7	Cc1ccc2occ(CSC(=S)N3CCOCC3)c(=O)c2c1	14.3	5.5	4
> 40	18.1	> 40	CC(C)N(C(=S)SCc1oc2ccccc2c(=O)c1Cl)C(C)C	> 40	23.6	20
0.7	1.4	2.3	O=c1c(Cl)c(CSC(=S)N2CCCC2)oc2ccccc12	1.9	1.8	0.6
25.9	21.2	> 25	O=c1cc(CSC(=S)N2CCN(c3ccccc3)CC2)oc2ccc(Cl)cc12	15.9	18.6	15.9
5.8	> 25	21.9	CCOC(=O)c1cc(=O)c2cc(CSC(=S)N3CCCCC3)ccc2o1	16.9	2.9	3.4
> 40	> 25	> 25	O=c1cc(CSC(=S)N2CCCC2)oc2ccc(Cl)cc12	> 25	> 25	> 40
23.1	23.4	35.8	O=c1cc(CSC(=S)N2CCCC2)oc2ccccc12	40	> 30	9.1
> 25	3.1	> 25	COc1ccc2c(=O)cc(CSC(=S)N3CCOCC3)oc2c1	11	3.4	3
3.5	6.7	> 40	COc1ccc2c(=O)c(CSC(=S)N3CCCCC3)coc2c1	4.7	0.93	4.3
1.3	7.8	0.6	O=c1c(CSC(=S)N2CCCC2)coc2ccc(Cl)cc12	2.6	6.4	2.1
1.4	> 25	6.6	Cc1ccc2occ(CSC(=S)N(C(C)C)C(C)C)c(=O)c2c1	6.3	0.24	0.7
2	6.2	8.1	O=c1c(CSC(=S)N2CCOCC2)coc2ccc(Cl)cc12	6.2	0.6	0.9
11.9	2.3	10	COc1ccc2c(=O)cc(CSC(=S)N3CCCCC3)oc2c1	5	1.5	1.5
4.5	1.8	11.1	O=c1c(Cl)c(CSC(=S)N2CCOCC2)oc2ccccc12	19.2	4.1	9
> 30	6.8	> 30	CC(C)N(C(=S)SCc1coc2ccccc2c1=O)C(C)C	21.9	7.9	3
> 25	2.3	> 25	O=c1c(CSC(=S)N2CCCC2)coc2ccccc12	6	3.8	3.6

IC50 (HeLa) [µM]	IC50 (SW480) [µM]	IC50 (MCF7) [µM]	Compound	IC50 [1] [µM]	IC50 [2] [µM]	IC50 (HEp-2) [µM]
16.3	> 25	> 25	O=c1c(SC(=S)N2CCCC2)coc2ccc(Cl)cc12	24.6	24	26
5.4	4.8	> 40	COc1ccc2c(=O)c(CSC(=S)N(C(C)C)C(C)C)coc2c1	4.7	1.8	8.9
8.3	> 25	> 25	O=c1c(SC(=S)N2CCCCC2)coc2ccc(Cl)cc12	> 25	13.3	12.2
> 25	> 25	> 25	CCOC(=O)c1cc(=O)c2cc(CSC(=S)N3CCOCC3)ccc2o1	> 25	> 25	> 25
> 30	> 25	> 25	CC(C)N(C(=S)SCc1cc(=O)c2cc(Cl)ccc2o1)C(C)C	> 30	> 25	22.7
7.9	4.5	9.6	O=c1c(CSC(=S)N2CCN(Cc3ccccc3)CC2)coc2ccccc12	19.1	4.4	2.9
5.9	–	22.9	CN1CCN(C(=S)SCc2coc3ccccc3c2=O)CC1	17.6	2.2	2.4
> 25	> 25	0.8	Cc1ccc2occ(CSC(=S)N3CCCCC3)c(=O)c2c1	5.1	1.7	0.9
–	5.9	4	O=c1c(CSC(=S)N2CCOCC2)coc2ccccc12	12	3.9	4.4
3.8	> 25	12.2	O=c1c(SC(=S)N2CCCC2)coc2ccccc12	–	1.9	7.4
18.1	> 25	> 25	CCOC(=O)c1cc(=O)c2cc(CSC(=S)N(C)c3ccccc3)ccc2o1	> 25	13.5	–
> 25	> 25	> 25	CN(C(=S)SCc1coc2ccccc2c1=O)c1ccccc1	> 25	> 25	> 25
12.1	4.8	34.1	COc1ccc2c(=O)c(CSC(=S)N3CCCC3)coc2c1	6	1.8	3.1
8.7	> 25	> 25	CCN(CC)C(=S)SCc1cc(=O)c2cc(Cl)ccc2o1	8.8	23.5	8.8
35.6	24.4	21	O=c1cc(CSC(=S)N2CCOCC2)oc2ccccc12	25.2	22.2	> 25
33.3	> 25	> 25	O=c1cc(CSC(=S)N2CCOCC2)oc2ccc(Cl)cc12	> 25	> 25	20.6
2.3	1.2	1.7	O=c1c(CSC(=S)N2CCCCC2)coc2ccccc12	4.6	0.47	0.39
7.1	5.2	> 30	O=c1c(CSC(=S)N2CCN(c3ccccc3)CC2)coc2ccccc12	2.9	9.7	16.7
> 25	2.5	> 25	O=c1cc(CSC(=S)N2CCCCC2)oc2ccc(Cl)cc12	13.8	3	1.6
9.5	7.1	11.8	COc1ccc2c(=O)c(CSC(=S)N3CCOCC3)coc2c1	> 40	> 40	4.8
> 25	> 25	–	CC(C)N(C(=S)SCc1coc2ccc(Cl)cc2c1=O)C(C)C	> 25	> 25	4.2
> 25	13.7	> 25	O=c1cc(CSC(=S)N2CCCCC2)oc2ccccc12	> 25	> 25	12

Compound	IC50 (HeLa) [µM]	IC50 (SW480) [µM]	IC50 (MCF7) [µM]	IC50 [1] [µM]	IC50 [2] [µM]	IC50 (HEp-2) [µM]
O=c1cc(CSC(=S)N(CCCl)CCCl)oc2ccccc12	> 25	25.1	> 25	> 25	3.7	15.6

Source: ChEMBL document CHEMBL1153612, “Synthesis and antitumor activity of novel dithiocarbamate substituted chromones” (Eur J Med Chem, 2009)
